Tested on: Plasmodium yoelii
Test: NOVARTIS: Antimalarial liver stage activity measured as reduction in Plasmodium yoelii schizont area in HepG2-A16-CD81 cells by immuno-fluorescence, and median schizont size at 10uM compound concentration
Format: functional, organism-based
Conditions: for IC50: Plasmodium yoelii, HepG2-A16-CD81
Summary of the method: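 Host and parasite nuclei stained with Hoechst 33342, parasites with αPyHSP70 antibody; 25 images per well by high-content imaging; median parasite (schizont) area measured by automated image analysis, ~50 schizonts per experiment, two or more independent experiments.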

Structure (SMILES) | IC50 | Schizont size
COc1cc(C(=O)NCCc2ccccn2)ccc1OC1CCN(CC(c2ccccc2)c2ccccc2)CC1 | 1280 nM | –
COc1cccc(NC(=O)Cn2c(C)c(C#N)c3ccccc32)c1 | > 9960 nM | 134.12 um
COc1cncc(-c2cncc(-c3ccc(C)cc3)n2)c1 | > 10000 nM | –
COc1ccccc1-n1c(C=Cc2cc(Br)ccc2O)nc2ccccc2c1=O | 4590 nM | –
NC(Cc1ccccc1)C(=O)N1CCn2c(nc(-c3ccccc3)c2Nc2ccc3c(c2)OCO3)C1 (stereo unspecified) | 1.85 nM | –
O=C(Nc1ccc(-c2nc3ccccc3[nH]2)cc1)c1ccc(-c2ccc(Cl)cc2)o1 | 6650 nM | –
COc1cc(C(=O)Nc2ccc3nc4n(c(=O)c3c2)CCCCC4)cc(OC)c1OC | > 10000 nM | –
CC(=O)Nc1cccc(-c2cncc(-c3ccc(C(=O)O)cc3)n2)c1 | > 10000 nM | –
COc1cccc(CNC(=O)C2CNCC2c2ccc(C(F)(F)F)cc2)c1 (stereo unspecified) | 857 nM | –
COC(=O)c1ccc(C2C3=C(O)CC(c4ccco4)CC3=Nc3ccccc3N2C(=O)c2ccccc2)cc1 (stereo unspecified) | > 4780 nM | 140.38 um
Cc1nc2ccc(NC(=O)C3CC3)cc2c(=O)n1Cc1ccc(Cl)cc1 | > 10000 nM | –
Oc1c2c(nc3cc(-c4ccc(Br)cc4)nn13)CCCC2 | 499 nM | –
CC(c1nc2ccc(Cl)cc2c(=O)n1C)N1CCN(S(=O)(=O)c2cccc3ccccc23)CC1 (stereo unspecified) | 22.3 nM | –
COc1ccc2[nH]c(SCC(=O)Nc3cccc(NC(=O)CSc4nc5cc(OC)ccc5[nH]4)n3)nc2c1 | > 9290 nM | 180.05 um
COc1cc(OC)c(NC(=O)C2c3ccccc3C(=O)N(C)C2c2ccc(OC)c(OC)c2)cc1Cl (stereo unspecified) | > 9130 nM | 165.85 um
CCCCCCN(C(=O)c1ccc(C(C)(C)C)cc1)C(CC)c1nc2ccccc2c(=O)n1-c1ccc(F)cc1 (stereo unspecified) | > 6910 nM | –
CCCn1c(-c2cccc(Br)c2)nc2ccccc21 | > 8910 nM | 198.63 um
O=C(c1ccc2nc(N3CCCCC3)sc2c1)N1CCN(Cc2ccc3c(c2)OCO3)CC1 | > 9220 nM | 168.67 um
CCCCC(CC)C(=O)N1CCN(C(CC)c2nc3ccccc3c(=O)n2C)CC1 (stereo unspecified) | 231 nM | –
CCc1c(C)c(C#N)c2nc3ccccc3n2c1NCc1ccccc1 | > 9600 nM | 126.09 um

Structure (SMILES) | IC50 | Schizont size
COc1ccccc1CNC(=O)c1nn(-c2ccc(Cl)cc2)c(=O)c2ccccc12 | > 10000 nM | –
CC(C)(C)OC(=O)N1CCC(c2c(C(=O)Nc3cccc(C(F)(F)F)c3)cnn2-c2ccc(F)cc2F)CC1 | 3120 nM | –
COc1cccc(-c2cncc(-c3cncc(OC)c3)n2)c1 | > 10000 nM | –
CC(C)CC(N)C(=O)N1CCn2c(nc(-c3ccccc3)c2Nc2ccc3c(c2)OCO3)C1 (stereo unspecified) | 186 nM | –
O=C1N(Cc2cc3ccccc3s2)CC2CN(Cc3ccsc3)CCN12 (stereo unspecified) | 25.5 nM | –
COc1ccc2[nH]c(=O)c(CN(C(=S)Nc3ccccc3OC)C3CCCC3)cc2c1 | > 9740 nM | 157.5 um
CCCc1nc2ccc(NC(=O)c3ccccc3F)cc2c(=O)n1Cc1ccc(-c2ccccc2)cc1 | 1730 nM | –
NCC(=O)N1CCn2c(nc(-c3ccccc3)c2Nc2ccc3c(c2)OCO3)C1 | 221 nM | –
CCCN(C(=O)Nc1c(C(C)C)cccc1C(C)C)C(CC)c1nc2ccccc2c(=O)n1-c1cccc(C)c1 (stereo unspecified) | 6300 nM | –
CC(c1nc2ccccc2c(=O)n1C)N1CCN(C(=O)C(C)(C)C)CC1 (stereo unspecified) | 492 nM | –
COc1cccc(OC)c1C(=O)Nn1c(-c2cccc(C)c2)nc2ccccc2c1=O | > 10000 nM | –
CCCCCCN(C(=O)COc1ccccc1)C(CC)c1nc2ccccc2c(=O)n1-c1cccc(Cl)c1 (stereo unspecified) | > 10000 nM | –
COc1ccc2cc3[n+](cc2c1OC)CCc1cc2c(cc1-3)OCO2.[Cl-] [BERBERINE CHLORIDE] | 548 nM | 102.08 um
CC1(C)N=C(N)N=C(N)N1c1ccc(Cl)cc1.Cl [CHLORCYCLOGUANIL HYDROCHLORIDE] | 2.56 nM | 33.09 um
C[C@@H]1C[C@@H]([C@H](O)CC2CC(=O)NC(=O)C2)C(=O)[C@@H](C)C1 [CYCLOHEXIMIDE] | 78.1 nM | 14.61 um
Cc1cc(N)c2ccccc2[n+]1CCCCCCCCCC[n+]1c(C)cc(N)c2ccccc21.[Cl-].[Cl-] [DEQUALINIUM CHLORIDE] | 566 nM | 40.29 um
CC[C@H]1CN2CCc3cc(OC)c(OC)cc3[C@@H]2C[C@@H]1C[C@H]1NCCc2cc(OC)c(OC)cc21 [EMETINE] | 7.49 nM | 26.51 um
CCc1nc(N)nc(N)c1-c1ccc(Cl)cc1 [PYRIMETHAMINE] | 2.15 nM | 37.58 um
CCN(CC)CCCC(C)Nc1c2ccc(Cl)cc2nc2ccc(OC)cc12 (stereo unspecified) [QUINACRINE] | 166 nM | 26.3 um
O=C1c2ccccc2-n2c1nc1ccccc1c2=O [TRYPTANTHRIN] | 225 nM | 89.55 um

Reference: ChEMBL document CHEMBL1789904, “Imaging of Plasmodium liver stages to drive next-generation antimalarial drug discovery” (Science, 2011)
